Legend:
Format in all cases: functional, Mus musculus
P388 [1] = experiment: Survival rate of the animals determined for antitumor activity against P388 Lymphocytic Leukemia system at a dose of 192 mg/kg
P388 [2] = experiment: Survival rate of the animals determined for antitumor activity against P388 Lymphocytic Leukemia system at a dose of 24 mg/kg
P388 [3] = experiment: Weight difference observed in survivors treated for antitumor activity against P388 Lymphocytic Leukemia system at a dose of 96 mg/kg
P388 [4] = experiment: Survival rate of the animals determined for antitumor activity against P388 Lymphocytic Leukemia system at a dose of 48 mg/kg
P388 [5] = experiment: Weight difference observed in survivors treated for antitumor activity against P388 Lymphocytic Leukemia system at a dose of 24 mg/kg
P388 [6] = experiment: Weight difference observed in survivors treated for antitumor activity against P388 Lymphocytic Leukemia system at a dose of 48 mg/kg
P388 [7] = experiment: Survival rate of the animals determined for antitumor activity against P388 Lymphocytic Leukemia system at a dose of 96 mg/kg
P388 [8] = experiment: Number of Survivors determined for antitumor activity against P388 Lymphocytic Leukemia system on day 5 at a dose of 1600 mg/kg (Group I) (6 out of 6)
P388 [9] = experiment: Number of Survivors determined for antitumor activity against P388 Lymphocytic Leukemia system on day 5 at a dose of 1600 mg/kg (Group II)(6 out of 6)
P388 [10] = experiment: Number of Survivors determined for antitumor activity against P388 Lymphocytic Leukemia system on day 5 at a dose of 1600 mg/kg (Group III)(5 out of 6)
P388 [11] = experiment: Number of Survivors determined for antitumor activity against P388 Lymphocytic Leukemia system on day 5 at a dose of 1600 mg/kg (Group IV)(5 out of 6)
P388 [12] = experiment: Number of Survivors determined for antitumor activity against P388 Lymphocytic Leukemia system on day 5 at a dose of 200 mg/kg (Group I)(6 out of 6)
P388 [13] = experiment: Number of Survivors determined for antitumor activity against P388 Lymphocytic Leukemia system on day 5 at a dose of 200 mg/kg (Group II)(6 out of 6)
P388 [14] = experiment: Number of Survivors determined for antitumor activity against P388 Lymphocytic Leukemia system on day 5 at a dose of 200 mg/kg (Group IV)(6 out of 6)
P388 [15] = experiment: Survival rate of the animals determined for antitumor activity against P388 Lymphocytic Leukemia system at a dose of 400 mg/kg (Group III)
Method in brief: (§1)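 P388 lymphocytic leukemia screen run in separate test groups (I–IV). Each group includes its own indicine N-oxide internal control, listed as the group's first entry. Survival and survivor weight change are read against that control. Material was limited, so some analogues were screened up to about 200 mg/kg maximum.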

P388 [16] = experiment: Survival rate of the animals determined for antitumor activity against P388 Lymphocytic Leukemia system at a dose of 1600 mg/kg (Group I)
P388 [17] = experiment: Weight difference observed in survivors treated for antitumor activity against P388 Lymphocytic Leukemia system at a dose of 800 mg/kg (Group I)
P388 [18] = experiment: Weight difference observed in survivors treated for antitumor activity against P388 Lymphocytic Leukemia system at a dose of 800 mg/kg (Group II)
P388 [19] = experiment: Weight difference observed in survivors treated for antitumor activity against P388 Lymphocytic Leukemia system at a dose of 800 mg/kg (Group III)
P388 [20] = experiment: Weight difference observed in survivors treated for antitumor activity against P388 Lymphocytic Leukemia system at a dose of 800 mg/kg (Group IV)
P388 [21] = experiment: Survival rate of the animals determined for antitumor activity against P388 Lymphocytic Leukemia system at a dose of 1600 mg/kg (Group II)
P388 [22] = experiment: Survival rate of the animals determined for antitumor activity against P388 Lymphocytic Leukemia system at a dose of 200 mg/kg (Group I)
P388 [23] = experiment: Survival rate of the animals determined for antitumor activity against P388 Lymphocytic Leukemia system at a dose of 200 mg/kg (Group II); method in brief: as §1
P388 [24] = experiment: Survival rate of the animals determined for antitumor activity against P388 Lymphocytic Leukemia system at a dose of 200 mg/kg (Group III); method in brief: as §1
P388 [25] = experiment: Survival rate of the animals determined for antitumor activity against P388 Lymphocytic Leukemia system at a dose of 200 mg/kg (Group IV); method in brief: as §1
P388 [26] = experiment: Survival rate of the animals determined for antitumor activity against P388 Lymphocytic Leukemia system at a dose of 400 mg/kg (Group I); method in brief: as §1
P388 [27] = experiment: Survival rate of the animals determined for antitumor activity against P388 Lymphocytic Leukemia system at a dose of 400 mg/kg (Group II); method in brief: as §1
P388 [28] = experiment: Number of Survivors determined for antitumor activity against P388 Lymphocytic Leukemia system on day 5 at a dose of 400 mg/kg (Group I)(6 out of 6)
P388 [29] = experiment: Number of Survivors determined for antitumor activity against P388 Lymphocytic Leukemia system on day 5 at a dose of 400 mg/kg (Group II)(6 out of 6)
P388 [30] = experiment: Number of Survivors determined for antitumor activity against P388 Lymphocytic Leukemia system on day 5 at a dose of 400 mg/kg (Group III)(6 out of 6)
P388 [31] = experiment: Number of Survivors determined for antitumor activity against P388 Lymphocytic Leukemia system on day 5 at a dose of 400 mg/kg (Group IV)(6 out of 6)
P388 [32] = experiment: Weight difference observed in survivors treated for antitumor activity against P388 Lymphocytic Leukemia system at a dose of 200 mg/kg (Group I); method in brief: as §1
P388 [33] = experiment: Weight difference observed in survivors treated for antitumor activity against P388 Lymphocytic Leukemia system at a dose of 200 mg/kg (Group II); method in brief: as §1
P388 [34] = experiment: Weight difference observed in survivors treated for antitumor activity against P388 Lymphocytic Leukemia system at a dose of 200 mg/kg (Group III); method in brief: as §1
P388 [35] = experiment: Weight difference observed in survivors treated for antitumor activity against P388 Lymphocytic Leukemia system at a dose of 200 mg/kg (Group IV); method in brief: as §1
P388 [36] = experiment: Survival rate of the animals determined for antitumor activity against P388 Lymphocytic Leukemia system at a dose of 400 mg/kg (Group IV); method in brief: as §1
P388 [37] = experiment: Weight difference observed in survivors treated for antitumor activity against P388 Lymphocytic Leukemia system at a dose of 400 mg/kg (Group I); method in brief: as §1
P388 [38] = experiment: Weight difference observed in survivors treated for antitumor activity against P388 Lymphocytic Leukemia system at a dose of 400 mg/kg (Group II); method in brief: as §1
P388 [39] = experiment: Weight difference observed in survivors treated for antitumor activity against P388 Lymphocytic Leukemia system at a dose of 400 mg/kg (Group III); method in brief: as §1
P388 [40] = experiment: Weight difference observed in survivors treated for antitumor activity against P388 Lymphocytic Leukemia system at a dose of 400 mg/kg (Group IV); method in brief: as §1
P388 [41] = experiment: Weight difference observed in survivors treated for antitumor activity against P388 Lymphocytic Leukemia system at a dose of 1600 mg/kg (Group I); method in brief: as §1
P388 [42] = experiment: Weight difference observed in survivors treated for antitumor activity against P388 Lymphocytic Leukemia system at a dose of 1600 mg/kg (Group III); method in brief: as §1
P388 [43] = experiment: Number of Survivors determined for antitumor activity against P388 Lymphocytic Leukemia system on day 5 at a dose of 800 mg/kg (Group I)(6 out of 6)
P388 [44] = experiment: Number of Survivors determined for antitumor activity against P388 Lymphocytic Leukemia system on day 5 at a dose of 800 mg/kg (Group II)(6 out of 6)
P388 [45] = experiment: Number of Survivors determined for antitumor activity against P388 Lymphocytic Leukemia system on day 5 at a dose of 800 mg/kg (Group III)(6 out of 6)
P388 [46] = experiment: Number of Survivors determined for antitumor activity against P388 Lymphocytic Leukemia system on day 5 at a dose of 800 mg/kg (Group IV)(6 out of 6)
P388 [47] = experiment: Survival rate of the animals determined for antitumor activity against P388 Lymphocytic Leukemia system at a dose of 800 mg/kg (Group I); method in brief: as §1
P388 [48] = experiment: Survival rate of the animals determined for antitumor activity against P388 Lymphocytic Leukemia system at a dose of 800 mg/kg (Group II); method in brief: as §1
P388 [49] = experiment: Survival rate of the animals determined for antitumor activity against P388 Lymphocytic Leukemia system at a dose of 800 mg/kg (Group III); method in brief: as §1
P388 [50] = experiment: Survival rate of the animals determined for antitumor activity against P388 Lymphocytic Leukemia system at a dose of 800 mg/kg (Group IV); method in brief: as §1
P388 [51] = experiment: Weight difference observed in survivors treated for antitumor activity against P388 Lymphocytic Leukemia system at a dose of 1600 mg/kg (Group II); method in brief: as §1
P388 [52] = experiment: Weight difference observed in survivors treated for antitumor activity against P388 Lymphocytic Leukemia system at a dose of 1600 mg/kg (Group IV); method in brief: as §1
P388 [53] = experiment: Number of Survivors determined for antitumor activity against P388 Lymphocytic Leukemia system on day 5 at a dose of 200 mg/kg (Group III)(6 out of 6)

Structure (SMILES): CC(C)C(O)(C(=O)OCC1=CC[N+]2([O-])CC[C@@H](O)C12)C(C)O (stereo in doubt; form 1)
- T/C (P388 [1]): 123%
- T/C (P388 [2]): 107%
- T-C (P388 [3]): -0.3
- T/C (P388 [4]): 114%
- T-C (P388 [5]): 0
- T-C (P388 [6]): -0.6
- T/C (P388 [7]): 114%

Structure (SMILES): CC(C)[C@](O)(C(=O)OCC1=CC[N+]2([O-])CC[C@@H](O)[C@@H]12)[C@H](C)O (stereo partly drawn) [INDICINE N-OXIDE]
- Survivors (P388 [8]): 6
- Survivors (P388 [9]): 6
- Survivors (P388 [10]): 5
- Survivors (P388 [11]): 5
- Survivors (P388 [12]): 6
- Survivors (P388 [13]): 6
- Survivors (P388 [14]): 6
- T/C (P388 [15]): 191%
- T/C (P388 [16]): 142%
- T-C (P388 [17]): -3.2
- T-C (P388 [18]): -3.3
- T-C (P388 [19]): -4.7
- T-C (P388 [20]): -2.6
- T/C (P388 [21]): 117%
- T/C (P388 [22]): 133%
- T/C (P388 [23]): 120%
- T/C (P388 [24]): 170%
- T/C (P388 [25]): 140%
- T/C (P388 [26]): 151%
- T/C (P388 [27]): 145%
- Survivors (P388 [28]): 6
- Survivors (P388 [29]): 6
- Survivors (P388 [30]): 6
- Survivors (P388 [31]): 6
- T-C (P388 [32]): -1.6
- T-C (P388 [33]): -0.5
- T-C (P388 [34]): -2.9
- T-C (P388 [35]): -0.7
- T/C (P388 [36]): 146%
- T-C (P388 [37]): -1.6
- T-C (P388 [38]): -1.9
- T-C (P388 [39]): -4.3
- T-C (P388 [40]): -1.7
- T-C (P388 [41]): -2.2
- T-C (P388 [42]): -5.8
- Survivors (P388 [43]): 6
- Survivors (P388 [44]): 6
- Survivors (P388 [45]): 6
- Survivors (P388 [46]): 6
- T/C (P388 [47]): 160%
- T/C (P388 [48]): 200%
- T/C (P388 [49]): 200%
- T/C (P388 [50]): 112%
- T-C (P388 [51]): -3.7
- T-C (P388 [52]): -2.9
- Survivors (P388 [53]): 6

Source: ChEMBL document CHEMBL1123145, “Synthesis of pyrrolizidine alkaloids indicine, intermedine, lycopsamine, and analogues and their N-oxides. Potential antitumor agents” (1985)
